Measured values reported in PMC4245089 (International Journal of Nanomedicine, 2014).
Where “and” joins values, the source holds several entries; their conditions need not be identical. Equal entries are not always repeated. Entries after “also recorded” stand apart in the source; their conditions may differ.

Columns and labels:
[1] = test system: P. berghei-ANKA-infected C57BL/6 mice; experiment: Liver and kidney function tests; type: in vivo; conditions: serum
parasitized erythrocytes = experiment: Nanotized curcumin uptake assay by fluorimetry, parasitized erythrocytes; type: cell-based; conditions: treated (parasitized) cultures, 1 μM
[2] = mice, oral
uninfected erythrocytes = experiment: Nanotized curcumin uptake assay by fluorimetry, uninfected erythrocytes; type: cell-based; conditions: 1 μM
P. berghei-ANKA = experiment: Dose kinetics / antimalarial efficacy in P. berghei-ANKA-infected C57BL/6 mice; type: in vivo, Plasmodium berghei; conditions: oral, 10 mg/kg body weight
How it was run: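 C57BL/6 mice were infected intravenously with 2.5×10^6 P. berghei-ANKA parasites. Oral dosing began 24 h post-infection and ran twice weekly for 1 month at 10, 20 and 40 mg/kg body weight. Parasitemia was counted every fourth day, and mean survival days were recorded. Optimum dose was set by Peterson's test and mortality rate. Data are mean ± SEM, n=6.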

[3] = test system: Human fibroblast L-929 cells; experiment: Cell viability assay; type: cell-based; conditions: 8.11-129.88 μmol/L; 24, 48 and 72 hours
How it was run: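 L-929 fibroblasts seeded at 1×10^4 cells/well in DMEM. Exposed to native or nanoparticle test compound at 8.11–129.88 μmol/L for 24, 48 and 72 h. MTT (12 mM) added for 2 h at 37°C. Formazan dissolved in DMSO for 1 h at 37°C in the dark. Absorbance read at 595 nm.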

[4] = Aqueous dispersibility and storage stability of lyophilized powder; type: physicochemical
[5] = test system: P. falciparum 3D7 strain (chloroquine sensitive); experiment: Growth inhibition of blood-stage P. falciparum 3D7 by microscopy; type: cell-based, Plasmodium falciparum
How it was run: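 Human RBCs were infected with synchronized 3D7 ring stages and held at 10% hematocrit and 2% parasitemia, with medium changed every 24 h. Ten concentrations were run in duplicate, and stage of action was tested at 2.5 μM. Giemsa smears were read at 48 and 72 h. Percent parasitemia was taken as infected/total RBCs over at least ten fields. Dead parasites were scored by lost membrane, shrinkage or unstained cytoplasm.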

[6] = day 6, curcumin forms 20 mg/kg oral biweekly
[7] = day 15, curcumin forms 20 mg/kg oral biweekly
[8] = day 21, curcumin forms 20 mg/kg oral biweekly

For `COc1cc(C=CC(=O)CC(=O)C=Cc2ccc(O)c(OC)c2)ccc1O` [native curcumin, 1,7-bis(4-hydroxy 3-methoxyphenyl)-1,6-heptadiene-3,5-dione], which ALP [1, 6] is on record?
The ALP was 30.72±2.92 KA units.

And the Bilirubin [1, 6]?
The Bilirubin was 1.6 mg/dL and 1.60 ± 0.36 mg/dL.

What about the Creatinine [1, 6] of the same molecule?
The Creatinine was 3.29 ± 0.37 mg/dL.

And the SGOT activity [1, 6]?
The SGOT activity was 66.43±0.65 U/L.

What about the SGPT activity [1, 6] of the same molecule?
Its SGPT activity is 98.34±4.68 U/L.

And the Urea [1, 6]?
The Urea was 54.24 ± 2.37 mg/dL.

And the ALP [1, 7]?
Its ALP is 28.81±2.65 KA units.

What about the Bilirubin [1, 7] of the same molecule?
The Bilirubin was 2.19 ± 0.20 mg/dL.

What about the Creatinine [1, 7] of the same molecule?
The Creatinine was 2.90 ± 0.46 mg/dL.

What about the SGOT activity [1, 7] of the same molecule?
Its SGOT activity is 72.80±0.71 U/L.

And the SGPT activity [1, 7]?
Its SGPT activity is 102.69±5.71 U/L.

What about the Urea [1, 7] of the same molecule?
The Urea was 61.72 ± 2.61 mg/dL.

And the ALP [1, 8]?
The ALP was 36.91±2.67 KA units.

And the Bilirubin [1, 8]?
The Bilirubin was 2.10 mg/dL and 2.10 ± 0.25 mg/dL.

And the Creatinine [1, 8]?
The Creatinine was 2.70 ± 0.51 mg/dL.

What about the SGOT activity [1, 8] of the same molecule?
Its SGOT activity is 75.71±0.47 U/L.

And the SGPT activity [1, 8]?
Its SGPT activity is 136.31±6.45 U/L.

What about the Urea [1, 8] of the same molecule?
Its Urea is 87.46 ± 2.54 mg/dL.

What about the “concentration found inside the cells” value (parasitized erythrocytes; first growth cycle, n=3) of the same molecule?
Its value is 300 nM.

And the “concentration found inside the cells” value (parasitized erythrocytes; second growth cycle)?
The value was 250 nM.

What about the “time post-feeding until which curcumin was present/detectable in plasma” value [2] of the same molecule?
Its value is 15 h.

And the “concentration found inside the cells” value (uninfected erythrocytes; first growth cycle, n=3)?
Its value is 240 nM.

And the “concentration found inside the cells” value (uninfected erythrocytes; second growth cycle)?
The value was 100 nM.

And the “survival (to day)” value (P. berghei-ANKA)?
The value was 20 days.

And the “cytotoxicity (growth inhibition of L-929 cells)” value [3]?
The value was “marginal cytotoxic effects”.

What about the “dispersibility / solubility in water” value [4] of the same molecule?
The value was “only soluble in organic solvents such as dimethyl sulfoxide; also recorded: completely insoluble in water”.

And the IC50 ([5]; Plasmodium falciparum, 3D7, read-out: IC50 for growth inhibition of parasites)?
Its IC50 is 5 µM.

And the parasites eradicated ([5]; synchronized ring stage culture, 2.5 μM, 72 hours)?
The parasites eradicated was 60%.

For `CCN(CC)CCCC(C)Nc1ccnc2cc(Cl)ccc12` (stereo not drawn) [chloroquine], which ALP [1, 6] is on record?
The ALP was 16.4±2.61 KA units.

What about the Bilirubin [1, 6] of the same molecule?
The Bilirubin was 1.15 ± 0.16 mg/dL.

And the Creatinine [1, 6]?
The Creatinine was 2.10 ± 0.24 mg/dL.

What about the SGOT activity [1, 6] of the same molecule?
The SGOT activity was 36.20±0.72 U/L.

And the SGPT activity [1, 6]?
The SGPT activity was 39.41±4.32 U/L.

What about the Urea [1, 6] of the same molecule?
Its Urea is 50.32 ± 2.43 mg/dL.

And the ALP [1, 7]?
The ALP was 10.6±2.31 KA units.

What about the Bilirubin [1, 7] of the same molecule?
Its Bilirubin is 1.82 ± 0.18 mg/dL.

And the Creatinine [1, 7]?
The Creatinine was 1.60 ± 0.27 mg/dL.

And the SGOT activity [1, 7]?
Its SGOT activity is 33.31±0.61 U/L.

What about the SGPT activity [1, 7] of the same molecule?
The SGPT activity was 32.34±3.42 U/L.

What about the Urea [1, 7] of the same molecule?
The Urea was 40.82 ± 2.51 mg/dL.

And the Bilirubin [1, 8]?
The Bilirubin was 0.60 ± 0.24 mg/dL.

What about the Creatinine [1, 8] of the same molecule?
The Creatinine was 1.23 ± 0.17 mg/dL.

What about the SGOT activity [1, 8] of the same molecule?
The SGOT activity was 14.14±0.51 U/L.

What about the SGPT activity [1, 8] of the same molecule?
Its SGPT activity is 30.17±3.61 U/L.

And the Urea [1, 8]?
Its Urea is 33.44 ± 2.56 mg/dL.
